Calls of active or inactive are those of the source. No cut-off for these calls is given here.
What was measured:
[1] = target: 3',5'-cyclic-AMP phosphodiesterase 4B (Homo sapiens, UniProt Q07343); assay: Inhibition of full length recombinant human PDE4B1 expressed in Sf21 insect cells using cAMP as substrate by scintillation proximity assay
[2] = target: T1, Class 1 phosphodiesterase PDEB1 (Trypanosoma brucei) (UniProt Q8WQX9); assay: Inhibition of PDEB1 in bloodstream form of Trypanosoma brucei Lister 427 assessed as increase in intracellular cAMP levels at 0.3 uM after 5 hrs by ELISA; format: cell-based
T1 sequence (whole entry): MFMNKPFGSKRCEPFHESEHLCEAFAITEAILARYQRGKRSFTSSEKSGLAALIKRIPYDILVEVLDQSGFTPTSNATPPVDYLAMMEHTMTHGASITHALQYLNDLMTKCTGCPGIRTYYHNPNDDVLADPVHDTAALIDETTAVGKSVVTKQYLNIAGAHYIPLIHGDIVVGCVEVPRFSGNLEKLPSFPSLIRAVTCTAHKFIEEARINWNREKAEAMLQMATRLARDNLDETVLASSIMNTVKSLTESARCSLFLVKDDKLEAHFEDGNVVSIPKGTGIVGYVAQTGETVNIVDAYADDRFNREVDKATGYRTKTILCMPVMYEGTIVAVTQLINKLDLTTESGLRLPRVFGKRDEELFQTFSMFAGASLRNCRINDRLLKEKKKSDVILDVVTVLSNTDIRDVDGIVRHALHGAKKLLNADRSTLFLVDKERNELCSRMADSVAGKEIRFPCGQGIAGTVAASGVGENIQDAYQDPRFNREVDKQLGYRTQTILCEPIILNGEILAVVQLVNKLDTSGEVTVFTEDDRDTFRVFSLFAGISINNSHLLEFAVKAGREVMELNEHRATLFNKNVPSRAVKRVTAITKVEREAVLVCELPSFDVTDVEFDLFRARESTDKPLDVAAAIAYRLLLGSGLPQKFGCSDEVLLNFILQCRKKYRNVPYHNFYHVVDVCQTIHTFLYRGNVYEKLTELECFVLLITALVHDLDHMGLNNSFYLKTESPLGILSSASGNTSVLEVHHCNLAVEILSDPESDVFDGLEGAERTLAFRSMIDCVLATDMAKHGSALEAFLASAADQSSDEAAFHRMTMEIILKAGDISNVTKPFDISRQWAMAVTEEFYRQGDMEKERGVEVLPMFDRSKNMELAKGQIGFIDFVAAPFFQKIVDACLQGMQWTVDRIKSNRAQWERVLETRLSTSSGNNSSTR
Method in brief: (§1)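 Log-phase bloodstream forms in HMI-9/FBS at 2 × 10^6 cells/mL, 6 mL subcultures; test drug 0.1–10 μM, reference inhibitor 0.3 μM, pentamidine 0.025 μM or no drug; 5 h at 37 °C, 5% CO2. 5 × 10^6 cells pelleted, lysed 20 min on ice in 0.1 M HCl, supernatant frozen for cAMP. Duplicates; mean of four determinations ± SEM; Student's t-test.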

[3] = target: T2, Class 1 phosphodiesterase PDEB1 (Trypanosoma brucei, UniProt Q8WQX9); assay: Inhibition of full length Trypanosoma brucei PDEB1 expressed in Sf21 insect cells using cAMP as substrate by scintillation proximity assay
T2 sequence (Q8WQX9 whole entry): T1 sequence (whole entry)
Method in brief: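 Enzyme amount set so that under 20% of substrate was consumed. Ki reported as mean ± SD of at least two independent experiments.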

[4] = target: T1, Class 1 phosphodiesterase PDEB1 (Trypanosoma brucei); assay: Inhibition of PDEB1 in bloodstream form of Trypanosoma brucei Lister 427 assessed as increase in intracellular cAMP levels at 0.025 uM after 5 hrs by ELISA; format: cell-based; method in brief: as §1
[5] = Selectivity ratio of Ki for full length recombinant human PDE4B1 to Ki for full length Trypanosoma brucei PDEB1
[6] = tested on: Trypanosoma brucei; assay: Antitrypanosomal activity against trypomastigote form of Trypanosoma brucei Squib 427 assessed as parasite growth inhibition after 72 hrs by resazurin assay; format: functional, organism-based; settings: Squib 427, 72 h
Method in brief: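 Suramin-sensitive Squib-427 bloodstream trypomastigotes grown in HMI-9 + 10% FCS at 37 °C, 5% CO2. About 1.5 × 10^4 parasites per well exposed to five concentrations (64, 16, 4, 1, 0.25 μM), DMSO ≤0.5% final. After 72 h, resazurin added and absorbance read at 540 nm 4 h later, expressed as % of blank controls. Suramin reference; IC50 from triplicate experiments, mean ± SD.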

[7] = tested on: MRC5; assay: Cytotoxicity against human MRC5 cells assessed as decrease in cell viability after 72 hrs by resazurin assay; format: cell-based; settings: mrc5, 72 h
[8] = target: T1, Class 1 phosphodiesterase PDEB1 (Trypanosoma brucei); assay: Inhibition of PDEB1 in bloodstream form of Trypanosoma brucei Lister 427 assessed as increase in intracellular cAMP levels after 5 hrs by ELISA; format: cell-based; method in brief: as §1
[9] = tested on: Trypanosoma brucei; assay: Antitrypanosomal activity against bloodstream form of Trypanosoma brucei Lister 427 assessed as defect in cytokinesis at 10 uM after 6 hrs by DAPI staining-based fluorescence microscopic method; format: functional, organism-based
Method in brief: (§2)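 Bloodstream-form trypanosomes seeded at 2 × 10^5 cells/mL with 10 μM drug; samples taken at 0, 6, 12 and 24 h, pelleted at 4 °C, washed in PBS pH 7.4, air-dried on slides, fixed 15 min in 4% formaldehyde/PBS, mounted with DAPI. Nuclei, kinetoplasts, cell division and morphology were scored by brightfield and fluorescence microscopy.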

[10] = tested on: Trypanosoma brucei; assay: Antitrypanosomal activity against bloodstream form of Trypanosoma brucei Lister 427 assessed as appearance of rounded cells with multiple flagella at 10 uM after 12 hrs by DAPI staining-based fluorescence microscopic method; format: functional, organism-based; method in brief: as §2
[11] = tested on: Trypanosoma brucei; assay: Antitrypanosomal activity against bloodstream form of Trypanosoma brucei Lister 427 assessed as appearance of misshapen cells at 10 uM after 24 hrs by DAPI staining-based fluorescence microscopic method; format: functional, organism-based; method in brief: as §2

Chain of 3',5'-cyclic-AMP phosphodiesterase 4B (Q07343 whole entry): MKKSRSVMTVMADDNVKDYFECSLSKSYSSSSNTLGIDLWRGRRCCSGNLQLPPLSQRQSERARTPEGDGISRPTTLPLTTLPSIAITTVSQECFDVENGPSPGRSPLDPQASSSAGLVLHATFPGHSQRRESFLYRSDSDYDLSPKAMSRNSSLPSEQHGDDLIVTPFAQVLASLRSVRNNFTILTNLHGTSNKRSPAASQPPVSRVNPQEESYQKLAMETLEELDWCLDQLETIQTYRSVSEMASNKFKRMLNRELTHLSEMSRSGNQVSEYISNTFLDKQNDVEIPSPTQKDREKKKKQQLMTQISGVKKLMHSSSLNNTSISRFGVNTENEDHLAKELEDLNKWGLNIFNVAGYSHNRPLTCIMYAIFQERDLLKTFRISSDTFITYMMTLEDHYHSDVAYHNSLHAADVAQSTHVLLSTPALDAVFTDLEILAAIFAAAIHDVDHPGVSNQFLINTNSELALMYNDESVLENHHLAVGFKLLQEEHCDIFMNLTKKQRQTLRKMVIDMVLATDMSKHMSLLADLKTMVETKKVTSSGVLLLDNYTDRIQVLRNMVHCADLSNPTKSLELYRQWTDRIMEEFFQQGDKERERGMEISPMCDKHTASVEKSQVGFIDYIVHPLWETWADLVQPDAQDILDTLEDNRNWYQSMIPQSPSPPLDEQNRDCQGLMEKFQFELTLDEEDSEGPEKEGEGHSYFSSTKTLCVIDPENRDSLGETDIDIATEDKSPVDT

Structure (SMILES)	Ki [1]	Ki [3]	Ratio Ki [5]	also measured
COc1ccc(C2=NN(C3CCCCCC3)C(=O)[C@@H]3CC=CC[C@H]23)cc1OCCCCOc1ccc(-c2nnn[nH]2)cc1	0.000631 µM			inhibition [2]: Active
COc1ccc(C2=NN(C3CCCCCC3)C(=O)[C@H]3CC=CC[C@@H]23)cc1-c1ccc(C(=O)NCC(N)=O)cc1	50.1 µM	3.98 µM		
N=C(N)c1ccc(OCCCCCOc2ccc(C(=N)N)cc2)cc1				inhibition [4]: inactive
COc1ccc(C2=NN(C(C)C)C(=O)[C@@H]3CC=CC[C@H]23)cc1-c1ccc(C(=O)N2CCC[C@@H]2C(N)=O)cc1 (racemic)			18	
COc1ccc(C2=NN(C(C)C)C(=O)[C@@H]3CC=CC[C@H]23)cc1-c1ccc(C(=O)N2CC[C@@H](O)C2)cc1 (racemic)			15	
COc1ccc(C2=NN(C3CCCCCC3)C(=O)[C@@H]3CC=CC[C@H]23)cc1-c1ccc(C(=O)N2CCC[C@@H]2C(N)=O)cc1 (racemic)			13	
COc1ccc(C2=NN(C3CCCCCC3)C(=O)[C@@H]3CC=CC[C@H]23)cc1-c1ccc(C(=O)N2CC[C@@H](O)C2)cc1 (racemic)			9	
COc1ccc(C2=NN(C3CCCCCC3)C(=O)[C@@H]3CC=CC[C@H]23)cc1-c1ccc(C#N)cc1 (relative stereo)	0.0316 µM	0.501 µM	0.1	
COc1ccc(C2=NN(C3CCCCCC3)C(=O)[C@@H]3CC=CC[C@H]23)cc1-c1ccc(C(N)=O)cc1 (relative stereo)	0.158 µM	0.158 µM	1	
COc1ccc(C2=NN(C3CCCCCC3)C(=O)[C@@H]3CC=CC[C@H]23)cc1-c1cccc(C(=O)O)c1 (relative stereo)	12.6 µM	7.94 µM	2	
COc1ccc(C2=NN(C3CCCCCC3)C(=O)[C@@H]3CC=CC[C@H]23)cc1-c1ccc(C(=O)NCC(=O)NCCO)cc1 (relative stereo)	3.16 µM	0.398 µM	7	
COc1ccc(C2=NN(C(C)C)C(=O)[C@@H]3CC=CC[C@H]23)cc1-c1ccc(C(=O)NCC(N)=O)cc1 (relative stereo)	2 µM	0.1 µM		IC50 ([6]; read-out: IC50): 6.7 µM; CC50 [7]: 35 µM
COc1ccc(C2=NN(C3CCCCCC3)C(=O)[C@@H]3CC=CC[C@H]23)cc1-c1ccc(C(=O)O)cc1 (relative stereo)	7.94 µM	1.58 µM	5	
COc1ccc(C2=NN(C3CCCCCC3)C(=O)[C@@H]3CC=CC[C@H]23)cc1-c1ccc(C(=O)N(C)CC(N)=O)cc1 (relative stereo)	2.51 µM	0.398 µM	7	
COc1ccc(C2=NN(C3CCCCCC3)C(=O)[C@@H]3CC=CC[C@H]23)cc1-c1ccc(C(=O)NCCC(N)=O)cc1 (relative stereo)	1 µM	0.501 µM	2	
COCCNC(=O)CNC(=O)c1ccc(-c2cc(C3=NN(C4CCCCCC4)C(=O)[C@@H]4CC=CC[C@H]34)ccc2OC)cc1 (relative stereo)	3.98 µM	0.501 µM	8	
COc1ccc(C2=NN(C3CCCCCC3)C(=O)[C@@H]3CC=CC[C@H]23)cc1-c1ccc(C(=O)NCC(N)=O)cc1 (relative stereo)				inhibition [8]: Dose-dependent effect; Activity [9]: Active; Activity [10]: Active; Activity [11]: Active; IC50 ([6]; read-out: IC50): 5.5 µM; CC50 [7]: 36 µM
COc1ccc(C2=NN(C3CCCCCC3)C(=O)[C@@H]3CC=CC[C@H]23)cc1-c1ccc(C(=O)NCC(=O)NC(C)C)cc1 (relative stereo)	6.31 µM	2 µM	4	
COc1ccc(C2=NN(C3CCCCCC3)C(=O)[C@@H]3CC=CC[C@H]23)cc1-c1ccc(C(=O)NCCNC(C)=O)cc1 (relative stereo)	3.98 µM	0.794 µM	5	
COCCNC(=O)c1ccc(-c2cc(C3=NN(C4CCCCCC4)C(=O)[C@@H]4CC=CC[C@H]34)ccc2OC)cc1 (relative stereo)	2 µM	0.316 µM	7	
CNC(=O)CNC(=O)c1ccc(-c2cc(C3=NN(C4CCCCCC4)C(=O)[C@@H]4CC=CC[C@H]34)ccc2OC)cc1 (relative stereo)	2.51 µM	0.398 µM	6	
COc1ccc(C2=NN(C3CCCCCC3)C(=O)[C@@H]3CC=CC[C@H]23)cc1-c1ccc(C(=O)NCC(=O)N(C)C)cc1 (relative stereo)	3.16 µM	0.794 µM	4	
COc1ccc(C2=NN(C3CCCCCC3)C(=O)[C@@H]3CC=CC[C@H]23)cc1-c1ccc(C(=O)N2CC(=O)N(C)C2)cc1 (relative stereo)			1.4	
COc1ccc(C2=NN(C3CCCCCC3)C(=O)[C@@H]3CC=CC[C@H]23)cc1-c1ccc(C(=O)N2CCC(=O)C2)cc1 (relative stereo)			3	
COc1ccc(C2=NN(C3CCCCCC3)C(=O)[C@@H]3CC=CC[C@H]23)cc1-c1ccc(C(=O)N2CNC(=O)C2)cc1 (relative stereo)			1	
O=C(Nc1c(Cl)cncc1Cl)c1ccc(OC(F)F)c(OCC2CC2)c1 [ROFLUMILAST]		3.16 µM		
Cc1ccc(C(=O)Nc2ccc(S(=O)(=O)O)c3cc(S(=O)(=O)O)cc(S(=O)(=O)O)c23)cc1NC(=O)c1cccc(NC(=O)Nc2cccc(C(=O)Nc3cc(C(=O)Nc4ccc(S(=O)(=O)O)c5cc(S(=O)(=O)O)cc(S(=O)(=O)O)c45)ccc3C)c2)c1 [SURAMIN]				IC50 ([6]; read-out: pIC50 (converted)): 0.0398 µM
